In article PMC4749511 (Bioorganic & medicinal chemistry, 2015):
Entries after “also recorded” stand apart in the source; their conditions may differ.

tested on: EGFP-H-Ras; assay: EGFP-H-Ras plasma membrane localization by confocal microscopy; format: cell-based, human; details: HCT-116 cells, FTI 2 μM, 20 hours
How it was run: (§1)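 HCT-116 cells (DMEM, 10% FBS, 1% NEAA, 37 °C, 5% CO2) seeded at 4 × 10^4 per glass-bottom well and transfected 24 h later with the EGFP-Ras plasmid (0.5 μg DNA per 1 μL TrueFect). Treated with FTI or DMSO vehicle for 20 h, then live confocal imaging (488 nm excitation, 500-600 nm emission), at least 40 cells per condition. Normalised (0-1) line-scan intensity across each cell; PM width 1 μm.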

**Q.** For `CC[C@H](C)[C@@H](CO[C@@H](Cc1ccccc1)C(=O)N[C@@H](CCS(C)(=O)=O)C(=O)OC(C)C)NC[C@@H](N)CS` [L744,832], which “H-Ras PM association (percent of total fluorescence at the PM)” value is on record?
**A.** < 10%

biological target: rat FTase (Rattus norvegicus, UniProt Q02293+Q04631); assay: Fluorescence-based FTase assay; format: biochemical; details: tested at 10, 25 and 50 μM
How it was run: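 Rat FTase added in enzyme solution (62.5 nM FTase, Tris pH 7.5, ZnCl2, MgCl2, KCl, DTT, BSA) to start reaction. Wells held dansyl-GCVLS, FPP, DTT, Tris pH 7.5, MgCl2, ZnCl2, octyl-β-D-glucopyranoside and test compound in DMSO (12.5 μL DMSO per 250 μL). Fluorescence read at 340 nm excitation, 535 nm emission, every 40 s for 1 h. Rate from first 10 min converted to nM/s via νi = RP/ΔF.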

**Q.** Which “FTase activity inhibition (in words)” value does the source give for `O=C(O)c1cccc(NC(c2ccccc2)c2ccc3ccccc3c2O)c1` (stereo not drawn) [Compound 30, 3-(((1-Hydroxynaphthalen-2-yl)(phenyl)methyl)amino)benzoic acid] here?
**A.** not inhibited

**Q.** Which “FTase activity inhibition (in words)” value does the source give for `O=C(O)c1ccc(NC(c2ccc(Br)cc2)c2ccc3cccnc3c2O)cc1` (stereo not drawn) [Compound 5, 4-(((4-Bromophenyl)(8-hydroxyquinolin-7-yl)methyl)amino)benzoic acid] here?
**A.** not inhibited

**Q.** With `Oc1c(C(Nc2ccccc2)c2ccccc2)ccc2cccnc12` (stereo not drawn) [Compound 2, 7-(Phenyl(phenylamino)methyl)quinolin-8-ol] as the compound, how does the “FTase activity inhibition (in words)” value read?
**A.** not inhibited

biological target: T1, human Rce1 (HsRce1) (Homo sapiens, UniProt Q9Y256); assay: In vitro fluorescence-based CaaX proteolysis assay; format: biochemical; details: single-point, 10 μM
T1 sequence (Q9Y256 1-329): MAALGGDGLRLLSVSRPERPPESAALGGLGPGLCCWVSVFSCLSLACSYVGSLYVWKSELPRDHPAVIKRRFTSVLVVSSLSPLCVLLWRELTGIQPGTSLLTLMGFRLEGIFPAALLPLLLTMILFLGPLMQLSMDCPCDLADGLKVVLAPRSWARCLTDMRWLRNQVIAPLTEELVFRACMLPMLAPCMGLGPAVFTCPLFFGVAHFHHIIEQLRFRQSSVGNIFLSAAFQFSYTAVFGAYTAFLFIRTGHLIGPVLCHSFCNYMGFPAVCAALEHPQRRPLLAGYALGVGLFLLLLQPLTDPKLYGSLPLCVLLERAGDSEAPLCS
How it was run: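 Membranes from yeast expressing HsRce1, in 200 mM Tris pH 7.5, 200 mM NaCl, 1 mg/mL BSA. Preincubated with test compound (from 50× DMSO stock) for 15 min at 30 °C in duplicate wells. Started with quenched ABZ-KSKTKC(farnesyl)QLIM at 20 μM final; membranes 0.25 mg/mL final. Fluorescence 320/420 nm read every 30-60 s for 60 min at 30 °C. Initial velocities expressed as % of DMSO control, normalised by trypsin (10 μg/mL) full digestion.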

**Q.** Which “HsRce1 inhibition (in words)” value does the source give for `O=C(O)c1ccc(NC(c2ccccn2)c2ccc3cccnc3c2O)cc1` (stereo not drawn) [Compound 15, 4-(((8-Hydroxyquinolin-7-yl)(pyridin-2-yl)methyl)amino)benzoic acid] here?
**A.** no significant reduction in Rce1 activity

**Q.** For `c1ccc(NC(c2ccccc2)c2ccc3cccnc3c2)cc1` (stereo not drawn) [Compound 43, N-(Phenyl(quinolin-7-yl)methyl)aniline], which “HsRce1 inhibition (in words)” value is on record?
**A.** little inhibitory activity

**Q.** For `c1ccc(NC(c2ccccc2)c2ccc3ccccc3c2)cc1` (stereo not drawn) [Compound 44, N-(naphthalen-2-yl(phenyl)methyl)aniline], which “HsRce1 inhibition (in words)” value is on record?
**A.** little inhibitory activity

**Q.** For `Oc1ccc2ccccc2c1C(Nc1ccccc1)c1ccccc1` (stereo not drawn) [Compound 34, 1-(Phenyl(phenylamino)methyl)naphthalen-2-ol], which “HsRce1 inhibition (in words)” value is on record?
**A.** weaker inhibitors

**Q.** With `O=C(O)c1ccc(NC(c2ccc3cccnc3c2O)c2c(F)cc(Br)cc2F)cc1` (stereo not drawn) [Compound 25, 4-(((4-Bromo-2,6-difluorophenyl)(8-hydroxyquinolin-7-yl)methyl)amino)benzoic acid] as the compound, how does the “HsRce1 inhibition (in words)” value read?
**A.** no significant reduction in Rce1 activity

**Q.** With `O=C(O)c1ccc(NC(c2ccc(Br)cc2)c2ccc(Br)cc2)cc1` [Compound 53, 4-((bis(4-Bromophenyl)methyl)amino)benzoic acid] as the compound, how does the “HsRce1 inhibition (in words)” value read?
**A.** relatively inactive

**Q.** Which “HsRce1 inhibition (in words)” value does the source give for “Methyl 4-(((8-methoxyquinolin-7-yl)(phenyl)methyl)amino)benzoate [Compound 32]” here?
**A.** little inhibitory activity

**Q.** For `O=C(O)c1ccc(NC(c2ccccc2)c2ccccc2)cc1` [Compound 51, 4-(Benzhydrylamino)benzoic acid], which “HsRce1 inhibition (in words)” value is on record?
**A.** inactive; also recorded: Neither the ethyl ester 48 nor the acid derivative 51 showed any effect upon inhibition of the enzyme

**Q.** For `O=[N+]([O-])c1ccc(C(Nc2ccccc2)c2ccc3cccnc3c2O)cc1` (stereo not drawn) [Compound 7, reference compound], which “HsRce1 inhibition (in words)” value is on record?
**A.** did not inhibit HsRce1 activity significantly

**Q.** Which “HsRce1 inhibition (in words)” value does the source give for `Oc1c(CNc2ccccc2)ccc2cccnc12` [Compound 20, 7-((Phenylamino)methyl)quinolin-8-ol] here?
**A.** no significant effect on Rce1 proteolysis activity

**Q.** With `O=C(O)c1ccc(NC(c2cccnc2)c2ccc3cccnc3c2O)cc1` (stereo not drawn) [Compound 16, 4-(((8-Hydroxyquinolin-7-yl)(pyridin-3-yl)methyl)amino)benzoic acid] as the compound, how does the “HsRce1 inhibition (in words)” value read?
**A.** no significant reduction in Rce1 activity

**Q.** Which “HsRce1 inhibition (in words)” value does the source give for `CCOC(=O)c1ccc(NC(c2ccccc2)c2ccccc2)cc1` [Compound 48, Ethyl 4-(benzhydrylamino)benzoate] here?
**A.** Neither the ethyl ester 48 nor the acid derivative 51 showed any effect upon inhibition of the enzyme

**Q.** For `Oc1c(C(Nc2ccccc2)c2c(F)cc(Br)cc2F)ccc2cccnc12` (stereo not drawn) [Compound 24, 7-((4-Bromo-2,6-difluorophenyl)(phenylamino)methyl)quinolin-8-ol], which “HsRce1 inhibition (in words)” value is on record?
**A.** no significant reduction in Rce1 activity

**Q.** For `C[C@@H](N[C@H](c1ccccc1)c1c(O)ccc2ccccc12)c1ccccc1` [Compound 47], which “HsRce1 inhibition (in words)” value is on record?
**A.** weaker inhibitors

**Q.** Which “HsRce1 inhibition (in words)” value does the source give for `CCOC(=O)c1ccc(NC(c2ccc(Br)cc2)c2ccc(Br)cc2)cc1` [Compound 50, Ethyl 4-((bis(4-bromophenyl)methyl)amino)benzoate] here?
**A.** relatively inactive

**Q.** Which “HsRce1 inhibition (in words)” value does the source give for `O=C(O)c1ccc(NC(c2ccccc2)c2ccc(Br)cc2)cc1` (stereo not drawn) [Compound 52, 4-(((4-Bromophenyl)(phenyl)methyl)amino) benzoic acid] here?
**A.** relatively inactive

**Q.** With `N#Cc1ccc(C(Nc2ccc(C(=O)O)cc2)c2ccc3cccnc3c2O)cc1` (stereo not drawn) [Compound 3, 4-(((4-Cyanophenyl)(8-hydroxyquinolin-7-yl)methyl)amino)benzoic acid] as the compound, how does the “HsRce1 inhibition (in words)” value read?
**A.** did not inhibit HsRce1 activity significantly

**Q.** With `CCCCCCCCOc1ccc(C(Nc2ccccc2)c2ccc3cccnc3c2O)cc1` (stereo not drawn) [Compound 26, 7-((4-(Octyloxy)phenyl)(phenylamino)methyl)quinolin-8-ol] as the compound, how does the “HsRce1 inhibition (in words)” value read?
**A.** did not inhibit HsRce1 activity significantly

**Q.** Which “HsRce1 inhibition (in words)” value does the source give for `Oc1c(C(Nc2ccccc2)c2ccccc2)cc(Br)c2ccccc12` (stereo not drawn) [Compound 33, 4-Bromo-2-(phenyl(phenylamino)methyl)naphthalen-1-ol] here?
**A.** retained inhibitory activity

**Q.** For `Oc1ccc2ccc(O)c(C(Nc3ccccc3)c3ccccc3)c2c1` (stereo not drawn) [Compound 35, 1-(Phenyl(phenylamino)methyl)naphthalene-2,7-diol], which “HsRce1 inhibition (in words)” value is on record?
**A.** weaker inhibitors

**Q.** For `CCOC(=O)c1ccc(NC(c2ccccc2)c2ccc(Br)cc2)cc1` (stereo not drawn) [Compound 49, Ethyl 4-(((4-bromophenyl)(phenyl)methyl)amino)benzoate], which “HsRce1 inhibition (in words)” value is on record?
**A.** relatively inactive

tested on: GFP-Ras2p reporter; assay: not given; details: yeast cells; cited from earlier work

**Q.** Which “GFP-Ras2p reporter mislocalization (in words)” value does the source give for `O=C(O)c1ccc(NC(c2ccccc2)c2ccc3cccnc3c2O)cc1` (stereo not drawn) [Compound 1, 4-(((8-Hydroxyquinolin-7-yl)(phenyl)methyl)amino)benzoic acid] here?
**A.** mislocalizes a GFP-Ras2p reporter

biological target: T1, human Rce1 (HsRce1); assay: not given; details: read-out: HsRce1 IC50; in vitro proteolysis assay; cited from earlier work

**Q.** Which IC50 does the source give for `O=C(O)c1ccc(NC(c2ccccc2)c2ccc3cccnc3c2O)cc1` (stereo not drawn) [Compound 1, 4-(((8-Hydroxyquinolin-7-yl)(phenyl)methyl)amino)benzoic acid] here?
**A.** 9 µM

tested on: EGFP-K-Ras (K-Ras4b); assay: EGFP-K-Ras plasma membrane localization by confocal microscopy; format: cell-based, human; details: HCT-116 cells, FTI 2 μM, 20 hours
How it was run: as §1

**Q.** Which “K-Ras PM association (percent of total fluorescence at the PM)” value does the source give for `CC[C@H](C)[C@@H](CO[C@@H](Cc1ccccc1)C(=O)N[C@@H](CCS(C)(=O)=O)C(=O)OC(C)C)NC[C@@H](N)CS` [L744,832] here?
**A.** ~35%

same assay, conditions: HCT-116 cells, Rce1 inhibitor 25 μM, 20 hours

**Q.** For `O=C(O)c1ccc(NC(c2ccc(F)cc2)c2ccc3cccnc3c2O)cc1` (stereo not drawn) [Compound 6, 4-(((4-Fluorophenyl)(8-hydroxyquinolin-7-yl)methyl)amino)benzoic acid], which “K-Ras PM association (percent of total fluorescence at the PM)” value is on record?
**A.** more effective at mislocalizing K-Ras than the FTI

**Q.** Which “K-Ras PM association (percent of total fluorescence at the PM)” value does the source give for `O=C(O)c1ccc(NC(c2ccccc2)c2ccc3cccnc3c2O)cc1` (stereo not drawn) [Compound 1, 4-(((8-Hydroxyquinolin-7-yl)(phenyl)methyl)amino)benzoic acid] here?
**A.** more effective at mislocalizing K-Ras than the FTI

**Q.** For `O=C(O)c1ccc(NC(c2ccc3cccnc3c2O)C2CCCCC2)cc1` (stereo not drawn) [Compound 17, 4-((Cyclohexyl(8-hydroxyquinolin-7-yl)methyl)amino)benzoic acid], which “K-Ras PM association (percent of total fluorescence at the PM)” value is on record?
**A.** more effective at mislocalizing K-Ras than the FTI

**Q.** Which “K-Ras PM association (percent of total fluorescence at the PM)” value does the source give for `Oc1c(C(Nc2ccccc2)c2ccccc2)ccc2cccnc12` (stereo not drawn) [Compound 2, 7-(Phenyl(phenylamino)methyl)quinolin-8-ol] here?
**A.** more effective at mislocalizing K-Ras than the FTI

tested on: EGFP-N-Ras; assay: EGFP-N-Ras plasma membrane localization by confocal microscopy; format: cell-based, human; details: HCT-116 cells, FTI 2 μM, 20 hours
How it was run: as §1

**Q.** Which “N-Ras PM association (percent of total fluorescence at the PM)” value does the source give for `CC[C@H](C)[C@@H](CO[C@@H](Cc1ccccc1)C(=O)N[C@@H](CCS(C)(=O)=O)C(=O)OC(C)C)NC[C@@H](N)CS` [L744,832] here?
**A.** < 10%
